Like-named read-outs stand apart in the source and are kept apart here. Values belong to the molecule of their own block, whether it stands above or below them.
How the values were obtained:
BCRP [1] = target: T1, BCRP (Homo sapiens, UniProt Q9UNQ0); type: biochemical
T1 sequence (Q9UNQ0 1-655): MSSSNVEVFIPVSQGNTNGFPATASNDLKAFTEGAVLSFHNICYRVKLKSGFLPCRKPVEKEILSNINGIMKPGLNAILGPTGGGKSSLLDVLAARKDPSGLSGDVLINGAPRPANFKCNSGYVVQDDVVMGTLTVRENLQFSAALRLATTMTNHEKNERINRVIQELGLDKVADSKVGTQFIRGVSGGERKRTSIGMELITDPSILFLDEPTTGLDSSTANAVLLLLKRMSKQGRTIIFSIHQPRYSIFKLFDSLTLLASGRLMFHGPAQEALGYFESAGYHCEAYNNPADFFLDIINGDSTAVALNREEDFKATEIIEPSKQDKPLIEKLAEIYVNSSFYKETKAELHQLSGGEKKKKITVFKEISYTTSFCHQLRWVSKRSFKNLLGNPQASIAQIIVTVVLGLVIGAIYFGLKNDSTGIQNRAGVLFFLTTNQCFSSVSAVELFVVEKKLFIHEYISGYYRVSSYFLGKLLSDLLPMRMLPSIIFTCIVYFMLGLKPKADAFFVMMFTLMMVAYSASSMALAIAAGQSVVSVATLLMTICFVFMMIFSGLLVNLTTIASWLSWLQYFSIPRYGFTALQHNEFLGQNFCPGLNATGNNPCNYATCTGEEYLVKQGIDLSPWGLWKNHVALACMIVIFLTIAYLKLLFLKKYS

OATP1B1 [2] = target: T2, OATP1B1 (Homo sapiens, UniProt Q9Y6L6); type: cell-based
T2 sequence (Q9Y6L6 1-691): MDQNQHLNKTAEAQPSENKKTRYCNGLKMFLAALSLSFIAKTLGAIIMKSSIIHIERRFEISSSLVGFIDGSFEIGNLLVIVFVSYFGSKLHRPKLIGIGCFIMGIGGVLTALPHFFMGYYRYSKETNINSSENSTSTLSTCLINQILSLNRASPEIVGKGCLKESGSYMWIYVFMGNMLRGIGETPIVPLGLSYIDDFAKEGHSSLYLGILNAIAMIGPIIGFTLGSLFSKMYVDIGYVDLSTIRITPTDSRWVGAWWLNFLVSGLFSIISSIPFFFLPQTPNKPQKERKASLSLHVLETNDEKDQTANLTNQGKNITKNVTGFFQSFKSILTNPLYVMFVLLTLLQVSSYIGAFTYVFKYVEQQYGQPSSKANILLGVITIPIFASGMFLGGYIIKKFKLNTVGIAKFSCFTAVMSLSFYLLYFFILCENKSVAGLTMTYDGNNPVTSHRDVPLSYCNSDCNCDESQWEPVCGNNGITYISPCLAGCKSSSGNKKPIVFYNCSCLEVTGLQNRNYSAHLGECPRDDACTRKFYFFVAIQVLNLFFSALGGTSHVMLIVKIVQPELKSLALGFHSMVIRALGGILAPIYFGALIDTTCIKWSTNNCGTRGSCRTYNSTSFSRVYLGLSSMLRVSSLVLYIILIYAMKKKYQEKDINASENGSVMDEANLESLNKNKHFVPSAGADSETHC
Summary of the method: (§1)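 HEK293 lines overexpressing the named transporter were grown in DMEM with 10% FBS, 1% penicillin/streptomycin and line-specific selection antibiotics, at 37°C, humidified, 5% CO₂. Cell-based uptake assays measured inhibition of transporter activity.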

OATP1B3 [3] = target: T3, OATP1B3 (Homo sapiens, UniProt Q9NPD5); type: cell-based
T3 sequence (Q9NPD5 1-702): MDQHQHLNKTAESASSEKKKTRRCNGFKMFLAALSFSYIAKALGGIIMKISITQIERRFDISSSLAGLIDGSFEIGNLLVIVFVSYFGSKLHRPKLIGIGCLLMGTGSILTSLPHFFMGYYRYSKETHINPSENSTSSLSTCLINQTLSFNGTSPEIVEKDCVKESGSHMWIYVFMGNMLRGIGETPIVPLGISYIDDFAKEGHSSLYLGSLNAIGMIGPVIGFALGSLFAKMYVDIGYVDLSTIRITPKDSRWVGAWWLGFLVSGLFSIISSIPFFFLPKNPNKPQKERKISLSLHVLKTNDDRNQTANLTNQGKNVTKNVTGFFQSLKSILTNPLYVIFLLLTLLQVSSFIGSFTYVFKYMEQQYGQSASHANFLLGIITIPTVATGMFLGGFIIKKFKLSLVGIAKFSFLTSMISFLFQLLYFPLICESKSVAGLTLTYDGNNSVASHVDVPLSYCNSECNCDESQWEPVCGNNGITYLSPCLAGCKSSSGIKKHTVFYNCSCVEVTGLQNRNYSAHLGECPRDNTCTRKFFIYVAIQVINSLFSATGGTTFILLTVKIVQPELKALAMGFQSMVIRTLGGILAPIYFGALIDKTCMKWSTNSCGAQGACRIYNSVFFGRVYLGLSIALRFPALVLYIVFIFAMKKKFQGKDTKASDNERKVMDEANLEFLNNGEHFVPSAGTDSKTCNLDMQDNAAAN
Summary of the method: as §1

RFVT1 = target: T4, RFVT1 (Homo sapiens, UniProt Q9NWF4); type: cell-based
T4 sequence (Q9NWF4 1-448): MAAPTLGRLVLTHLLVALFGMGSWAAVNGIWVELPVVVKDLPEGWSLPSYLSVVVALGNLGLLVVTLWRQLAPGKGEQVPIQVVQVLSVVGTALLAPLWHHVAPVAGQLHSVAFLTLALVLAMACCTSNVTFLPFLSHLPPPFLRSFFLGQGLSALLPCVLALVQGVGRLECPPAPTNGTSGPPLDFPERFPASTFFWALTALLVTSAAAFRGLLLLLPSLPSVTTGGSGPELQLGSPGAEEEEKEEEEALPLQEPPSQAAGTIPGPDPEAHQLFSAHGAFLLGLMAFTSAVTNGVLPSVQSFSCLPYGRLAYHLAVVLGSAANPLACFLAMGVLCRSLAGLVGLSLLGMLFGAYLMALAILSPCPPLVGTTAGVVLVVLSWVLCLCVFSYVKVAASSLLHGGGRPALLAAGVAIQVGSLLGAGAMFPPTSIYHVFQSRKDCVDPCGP
Summary of the method: as §1

RFVT2 = target: T5, RFVT2 (Homo sapiens, UniProt Q9HAB3); type: cell-based
T5 sequence (Q9HAB3 1-445): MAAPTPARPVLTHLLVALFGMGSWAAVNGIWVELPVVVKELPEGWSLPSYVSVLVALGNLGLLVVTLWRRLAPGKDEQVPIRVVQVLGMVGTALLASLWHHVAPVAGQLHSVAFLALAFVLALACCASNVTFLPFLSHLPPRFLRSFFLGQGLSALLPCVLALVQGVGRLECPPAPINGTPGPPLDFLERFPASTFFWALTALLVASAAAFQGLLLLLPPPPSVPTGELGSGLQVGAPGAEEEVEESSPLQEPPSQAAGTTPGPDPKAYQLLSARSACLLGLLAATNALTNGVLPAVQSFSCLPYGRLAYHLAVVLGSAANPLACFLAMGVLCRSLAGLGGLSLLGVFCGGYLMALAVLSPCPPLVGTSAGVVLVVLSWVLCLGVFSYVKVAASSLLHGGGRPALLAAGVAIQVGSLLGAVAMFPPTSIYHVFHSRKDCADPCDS
Summary of the method: as §1

RFVT3 = target: T6, RFVT3 (Homo sapiens, UniProt Q9NQ40); type: cell-based
T6 sequence (Q9NQ40 1-469): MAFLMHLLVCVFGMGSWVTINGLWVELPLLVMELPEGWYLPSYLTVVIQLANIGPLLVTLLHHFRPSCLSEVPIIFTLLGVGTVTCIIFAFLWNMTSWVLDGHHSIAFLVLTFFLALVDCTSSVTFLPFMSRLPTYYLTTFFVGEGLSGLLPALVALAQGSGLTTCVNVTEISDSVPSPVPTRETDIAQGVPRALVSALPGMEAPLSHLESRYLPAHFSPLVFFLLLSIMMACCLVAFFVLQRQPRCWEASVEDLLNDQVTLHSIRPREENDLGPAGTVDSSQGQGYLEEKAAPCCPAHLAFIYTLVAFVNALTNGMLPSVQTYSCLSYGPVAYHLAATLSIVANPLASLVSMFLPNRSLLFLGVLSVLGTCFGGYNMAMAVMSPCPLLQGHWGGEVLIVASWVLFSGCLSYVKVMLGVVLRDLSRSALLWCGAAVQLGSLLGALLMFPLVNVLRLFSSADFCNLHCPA
Summary of the method: as §1

hepatic BCRP = conditions: intravenous ceftriaxone as model; cited from earlier work
BCRP [4] = target: T1, BCRP; type: cell-based
Summary of the method: (§2)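 Transporter-overexpressing HEK293 cells were cultured in DMEM with 10% FBS, 1% penicillin/streptomycin and selection antibiotics at 37°C, 5% CO₂. Test compounds were screened at 10 μM and 30 μM, and uptake was quantified as normalised peak areas. For OATP1B1/1B3, uptake was compared with empty-vector cells, and for OATP1B1 also with cells treated with the inhibitor cyclosporine A.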

OATP1B1 [5] = target: T2, OATP1B1; type: cell-based; conditions: HEK293 OATP1B1 cells
Summary of the method: as §2

OATP1B3 [6] = target: T3, OATP1B3; assay: Substrate screening in HEK293 cells expressing OATP1B3; type: cell-based
Summary of the method: as §2

P-gp = P-gp (Homo sapiens, UniProt P08183); assay: Inhibitor screening of [3H]digoxin accumulation in HEK293 cells expressing P-gp; type: cell-based
Chain of P-gp (P08183 whole entry): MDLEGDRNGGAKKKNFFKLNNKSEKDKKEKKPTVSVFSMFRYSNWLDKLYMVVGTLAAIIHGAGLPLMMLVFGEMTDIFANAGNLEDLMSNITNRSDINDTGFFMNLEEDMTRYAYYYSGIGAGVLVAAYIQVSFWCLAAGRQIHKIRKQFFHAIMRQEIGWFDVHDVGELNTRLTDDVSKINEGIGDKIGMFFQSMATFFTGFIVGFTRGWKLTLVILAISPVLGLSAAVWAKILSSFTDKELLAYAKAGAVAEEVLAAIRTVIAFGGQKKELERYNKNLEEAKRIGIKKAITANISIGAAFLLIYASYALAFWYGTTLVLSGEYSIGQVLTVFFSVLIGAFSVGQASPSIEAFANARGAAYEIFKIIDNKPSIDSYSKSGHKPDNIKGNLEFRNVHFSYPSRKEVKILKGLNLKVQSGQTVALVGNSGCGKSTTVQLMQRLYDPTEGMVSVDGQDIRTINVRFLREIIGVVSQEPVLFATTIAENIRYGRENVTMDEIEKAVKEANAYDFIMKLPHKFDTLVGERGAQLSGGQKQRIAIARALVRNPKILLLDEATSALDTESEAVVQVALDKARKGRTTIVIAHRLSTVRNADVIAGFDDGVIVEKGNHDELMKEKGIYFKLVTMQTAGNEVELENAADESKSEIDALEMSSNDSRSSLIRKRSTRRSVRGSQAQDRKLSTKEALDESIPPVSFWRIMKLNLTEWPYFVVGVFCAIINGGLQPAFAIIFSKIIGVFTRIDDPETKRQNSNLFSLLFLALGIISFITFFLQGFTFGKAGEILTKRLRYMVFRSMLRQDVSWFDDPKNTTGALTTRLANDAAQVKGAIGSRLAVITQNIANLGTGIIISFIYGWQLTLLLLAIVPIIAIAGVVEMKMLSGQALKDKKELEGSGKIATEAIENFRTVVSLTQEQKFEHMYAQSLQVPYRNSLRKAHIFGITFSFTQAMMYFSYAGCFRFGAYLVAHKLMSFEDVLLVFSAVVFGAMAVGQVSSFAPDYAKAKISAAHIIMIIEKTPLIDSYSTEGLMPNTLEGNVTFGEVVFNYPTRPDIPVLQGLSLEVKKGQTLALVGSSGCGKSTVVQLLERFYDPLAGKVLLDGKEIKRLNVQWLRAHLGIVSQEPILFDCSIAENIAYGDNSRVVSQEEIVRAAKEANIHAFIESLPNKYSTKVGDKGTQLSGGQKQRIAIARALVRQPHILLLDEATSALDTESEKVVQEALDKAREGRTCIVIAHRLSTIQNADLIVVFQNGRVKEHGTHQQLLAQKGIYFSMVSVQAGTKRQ
Summary of the method: as §1

[7] = type: in vivo, human; conditions: for AUC(0-t): geometric mean (90% CI)
ABCG2 p.Q141K variant = type: in vivo, human; conditions: two p.Q141K (CA) vs nine REF (CC) individuals; T = 0 h
Summary of the method: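 Open-label fixed-sequence crossover in 11 healthy non-smoking adults aged 18–64. Single oral rosuvastatin 10 mg given after an overnight fast, with fasting continued 4 h. Heparinised venous plasma was stored at −70°C and analysed by LC–MS. ABCG2 c.421C>A was genotyped blind by PCR and Sanger sequencing. Nine CC and two CA subjects were compared at T = 0 h and by noncompartmental PK, using log-transformed geometric means and unpaired t-tests.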

[8] = both, human, plasma, oral, 10 mg

IC50 (BCRP [1]): 4.9 ± 0.6 µM | IC50 (OATP1B1 [2]): 1.4 ± 1.2 µM | IC50 (OATP1B3 [3]): 4 ± 3.1 µM | IC50 (RFVT1): 44.7 ± 18.3 µM | IC50 (RFVT2): 28.2 ± 15.7 µM | IC50 (RFVT3): 26.3 ± 34 µM
SMILES: CC1=NN(c2ccc(C)c(C)c2)C(=O)/C1=N\Nc1cccc(-c2cccc(C(=O)O)c2)c1O [Eltrombopag]
Inhibition of hepatic BCRP (hepatic BCRP): does not inhibit

Uptake in BCRP-expressing HEK293 cells compared to same cell line with Ko143 (BCRP [4]; 10 μM and 30 μM, 30 min): significantly reduced | BCRP substrate classification (BCRP [4]; HEK293 BCRP cells): BCRP substrates | OATP1B1 substrate classification (OATP1B1 [5]): not substrates | OATP1B3 substrate classification (OATP1B3 [6]): not substrates | Effect on intracellular accumulation of P-gp substrate [3H]digoxin (P-gp): did not affect | AUC0−24, geometric mean ratio (90% CI) of rosuvastatin + eltrombopag arm to rosuvastatin alone arm ([7]; both, human, plasma, oral): 0.95 (0.89–1.02); P = 0.38 | C0 at 0 h ([7]; both, human, plasma, oral): 0.57 ng/mL | Cmax ([7]; both, human, plasma, oral): 0.7 ng/mL | C0 at 0 h [7, 8]: 0.64 ng/mL | Cmax [7, 8]: 0.7 ng/mL | AUC(0-t) ([7]; both, human, plasma, oral, 10 mg, AUC0−4, rosuvastatin alone arm): 2.13 ng·h/mL | AUC(0-t) ([7]; both, human, plasma, oral, AUC0−4, rosuvastatin + eltrombopag arm): 2.1 ng·h/mL | Effect of eltrombopag administration on plasma concentrations (in words) ([7]; eltrombopag 75 mg daily for 5 days): did not lead to corresponding increases | AUC0−4, geometric mean ratio (90% CI) of rosuvastatin + eltrombopag arm to rosuvastatin alone arm ([7]; human, in vivo): 0.98 (0.91–1.07); P = 0.78 | Cmax, geometric mean ratio (90% CI) of rosuvastatin + eltrombopag arm to rosuvastatin alone arm ([7]; human, in vivo): 1.01 (0.93–1.09); P = 0.96 | Food effects, fasted (AUC0−4) vs fed (AUC4−8) ([7]; human, in vivo): No food effects | Baseline concentrations, heterozygous p.Q141K vs homozygous reference allele (ABCG2 p.Q141K variant): significantly higher
SMILES: O=C(O)c1c(O)c(Cl)cc(Br)c1O [BCDBA, 3‐bromo‐5‐chloro‐2,6‐dihydroxybenzoic acid]
